pEC50: −log10 of the molar value. Calls of active or inactive are those of the source. No cut-off for these calls is given here.
Experiments:
[1] = Anti-prion activity against [PSI+] protein in Saccharomyces cerevisiae STRg6 measured after 24 hrs by fluorimetry analysis
Method in brief: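 Whole-cell yeast assay for curing of the [PSI+] prion, which depends on compound uptake across the cell membrane. EC50 (μM) reported ± SE. Guanabenz was run as the positive control.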

Saccharomyces cerevisiae = test: Anti-prion activity against [URE3] protein in Saccharomyces cerevisiae SB34 at 100 uM measured after 24 hrs by fluorimetry analysis
Method in brief: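 Whole-cell yeast assay for curing of the [URE3] prion at a single concentration of 100 μM, scored as yes/no curing. Guanabenz was run as the positive control.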

Row | Compound | pEC50 [1] | Activity (Saccharomyces cerevisiae)
1 | COc1c(Br)cc(C[C@H](O)C(=O)c2cc(Br)c(O)c(Br)c2)cc1Br | 4.48 | Active
2 | COc1c(Br)cc(C[C@@H]2OC(=O)C(O)=C2c2cc(Br)c(O)c(Br)c2)cc1Br | 4.47 | Active
3 | COC1=C(c2cc(Br)c(O)c(Br)c2)[C@H](Cc2ccc(OC)c(Br)c2)OC1=O | 4.19 | Active
4 | COC1=C(c2cc(Br)c(O)c(Br)c2)[C@H](Cc2cc(Br)c(OC)c(Br)c2)OC1=O | 4.17 | Active
5 | COc1ccc(C[C@@H]2OC(=O)C(O)=C2c2cc(Br)c(O)c(Br)c2)cc1Br | 4.64 | Active
6 | COc1ccc(C[C@H](O)C(=O)c2cc(Br)c(O)c(Br)c2)cc1Br | 4.54 | Active
7 | N=C(N)N/N=C/c1c(Cl)cccc1Cl [GUANABENZ] | 4.59 | Active

Source: ChEMBL document CHEMBL4321801, “Anti-prion Butenolides and Diphenylpropanones from the Australian Ascidian Polycarpa procera” (J Nat Prod, 2019)
